# Tested on: Eimeria tenella
# Test: Anticoccidial activity (percent reduction in oocyst production) against Eimeria tenella in white leghorn chickens at 100 ppm
# Format: functional
# Set-up: scale not given: the % may be the effect or the level left
# Procedure, shortened: (§1)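 White Leghorn chicks were acclimated, then at 3 days old sorted by weight and randomized to medicated or control diets. There were one or two replicates of two birds per treatment. After 24 h of premedication, one bird per replicate got E. acervulina and the other E. tenella, both drug-sensitive laboratory strains. Inocula were sporulated oocysts in tap water, 0.25 mL per bird, giving low-to-moderate infection.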
row,Compound,Activity
1,CN1CCC(c2nc(-c3ccc(F)cc3)c(-c3ccncc3)o2)CC1,>=80%
2,CN1CCC(c2cc(-c3ccncc3)c(-c3ccc(F)c(F)c3)[nH]2)CC1,>=80%
3,CN1CCC(c2cc(-c3ccncc3)c(-c3ccsc3)[nH]2)CC1,<50%
4,OCCN1CCC(c2cc(-c3ccncc3)c(-c3ccc(F)cc3)[nH]2)CC1,>=80%
5,CCCN1CCC(c2cc(-c3ccncc3)c(-c3ccc(F)cc3)[nH]2)CC1,<50%

# Target: cGMP-dependent protein kinase (Eimeria tenella, UniProt Q8MMZ8)
# Test: In vitro inhibition of Eimeria tenella cGMP-dependent protein kinase
# Sequence of cGMP-dependent protein kinase (Q8MMZ8 whole entry): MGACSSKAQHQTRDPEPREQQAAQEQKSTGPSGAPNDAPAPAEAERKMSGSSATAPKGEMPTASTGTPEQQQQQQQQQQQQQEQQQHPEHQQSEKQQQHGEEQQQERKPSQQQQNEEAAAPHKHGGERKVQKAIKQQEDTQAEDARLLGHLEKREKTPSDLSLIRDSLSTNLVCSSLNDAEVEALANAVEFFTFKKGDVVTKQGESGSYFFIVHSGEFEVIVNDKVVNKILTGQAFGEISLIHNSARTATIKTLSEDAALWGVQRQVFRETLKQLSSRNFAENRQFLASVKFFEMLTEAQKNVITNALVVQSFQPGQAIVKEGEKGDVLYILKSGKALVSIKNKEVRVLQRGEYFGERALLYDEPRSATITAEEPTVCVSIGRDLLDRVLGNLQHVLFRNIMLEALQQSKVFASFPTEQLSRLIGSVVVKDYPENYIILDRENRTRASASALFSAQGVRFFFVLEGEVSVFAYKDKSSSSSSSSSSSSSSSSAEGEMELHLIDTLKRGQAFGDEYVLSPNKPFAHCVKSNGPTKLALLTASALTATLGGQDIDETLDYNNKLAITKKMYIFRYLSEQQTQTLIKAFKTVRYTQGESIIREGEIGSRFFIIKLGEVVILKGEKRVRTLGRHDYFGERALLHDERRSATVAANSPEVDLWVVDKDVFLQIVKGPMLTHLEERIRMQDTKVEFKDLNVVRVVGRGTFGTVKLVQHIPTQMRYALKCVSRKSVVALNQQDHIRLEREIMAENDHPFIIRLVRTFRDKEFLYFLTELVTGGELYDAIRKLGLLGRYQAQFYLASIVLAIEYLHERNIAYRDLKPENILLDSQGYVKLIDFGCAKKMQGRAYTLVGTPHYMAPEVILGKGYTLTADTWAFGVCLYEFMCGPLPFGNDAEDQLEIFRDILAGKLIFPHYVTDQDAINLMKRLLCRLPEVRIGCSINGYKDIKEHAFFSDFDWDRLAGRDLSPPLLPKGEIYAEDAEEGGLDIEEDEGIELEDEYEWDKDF
row,Compound,IC50 [nM]
1,CN1CCC(c2cc(-c3ccncc3)c(-c3ccc(F)c(F)c3)[nH]2)CC1,2
2,CN1CCC(c2cc(-c3ccncc3)c(-c3ccsc3)[nH]2)CC1,11.9
3,CCCN1CCC(c2cc(-c3ccncc3)c(-c3ccc(F)cc3)[nH]2)CC1,4.2

# Molecules with a lower IC50, results first:
row,IC50 [nM],Compound
1,0.97,CN1CCC(c2nc(-c3ccc(F)cc3)c(-c3ccncc3)o2)CC1
2,0.71,OCCN1CCC(c2cc(-c3ccncc3)c(-c3ccc(F)cc3)[nH]2)CC1

# Tested on: Eimeria acervulina
# Test: Anticoccidial activity (percent reduction in oocyst production) against Eimeria acervulina in white leghorn chickens at 100 ppm
# Format: functional
# Set-up: scale not given: the % may be the effect or the level left
# Procedure, shortened: as §1
row,Compound,Activity
1,CN1CCC(c2nc(-c3ccc(F)cc3)c(-c3ccncc3)o2)CC1,>=80%
2,CN1CCC(c2cc(-c3ccncc3)c(-c3ccc(F)c(F)c3)[nH]2)CC1,<50%
3,CN1CCC(c2cc(-c3ccncc3)c(-c3ccsc3)[nH]2)CC1,<50%
4,OCCN1CCC(c2cc(-c3ccncc3)c(-c3ccc(F)cc3)[nH]2)CC1,>=80%
5,CCCN1CCC(c2cc(-c3ccncc3)c(-c3ccc(F)cc3)[nH]2)CC1,<50%
